Data published in ChEMBL document CHEMBL4842314, “Synthesis and SAR evaluation of coumarin derivatives as potent cannabinoid receptor agonists” (Eur J Med Chem, 2021).

How the values were obtained:
Cannabinoid receptor 1 [1] = target: T1, Cannabinoid receptor 1 (Homo sapiens, UniProt P21554); assay: Displacement of [3H]-CP55940 from human recombinant CB1 receptor expressed in CHO-K1 cell membrane measured after 3 hrs by scintillation spectrometry; type: cell membranes
Cannabinoid receptor 2 [2] = target: T2, Cannabinoid receptor 2 (Homo sapiens, UniProt P34972); assay: Displacement of [3H]-CP55940 from human recombinant CB2 receptor expressed in CHO-K1 cell membrane measured after 3 hrs by scintillation spectrometry; type: cell membranes
T2 sequence (P34972 whole entry): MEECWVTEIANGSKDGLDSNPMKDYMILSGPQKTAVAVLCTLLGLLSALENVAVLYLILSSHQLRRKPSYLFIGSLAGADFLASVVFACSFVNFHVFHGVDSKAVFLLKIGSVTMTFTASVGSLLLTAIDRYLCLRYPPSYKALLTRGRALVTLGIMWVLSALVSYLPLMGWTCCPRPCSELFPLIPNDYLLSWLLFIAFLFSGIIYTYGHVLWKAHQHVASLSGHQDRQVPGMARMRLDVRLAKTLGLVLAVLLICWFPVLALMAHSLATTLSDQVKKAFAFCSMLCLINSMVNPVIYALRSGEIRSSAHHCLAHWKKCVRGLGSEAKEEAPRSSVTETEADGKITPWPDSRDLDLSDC

Cannabinoid receptor 1 [3] = target: T1, Cannabinoid receptor 1; assay: Displacement of [3H]-CP55940 from human recombinant CB1 receptor expressed in CHO-K1 cell membrane at 1 uM measured after 3 hrs by scintillation spectrometry; type: cell membranes
Cannabinoid receptor 2 [4] = target: T2, Cannabinoid receptor 2; assay: Displacement of [3H]-CP55940 from human recombinant CB2 receptor expressed in CHO-K1 cell membrane at 1 uM measured after 3 hrs by scintillation spectrometry; type: cell membranes
Cannabinoid receptor 2 [5] = target: T2, Cannabinoid receptor 2; assay: Agonist activity at human recombinant CB2 receptor expressed in CHO-K1 cell membrane assessed as increase in GTPgammaS binding at 1 uM pretreated for 30 mins followed by [35S]GTPgammaS addition for 90 mins by [35S]GTP-gammaS binding assay relative to CP55940; type: functional, cell membranes; details: time 120.0 min
Procedure, shortened: (§1)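 Membranes (5 μg) from PathHunter CHOK1 cells stably expressing hCB1 or hCB2 pre-incubated 30 min at room temperature with test ligand at 1 μM final, 1 μM GDP and 5 μg saponin in Tris-HCl pH 7.4, MgCl2, NaCl, EDTA, BSA, DTT. [35S]GTPγS (0.3 nM final) was then added for 90 min at 25 °C. Filtration on GF/B. Emax given relative to CP55,940 (100%), two experiments in duplicate.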

Cannabinoid receptor 2 [6] = target: T2, Cannabinoid receptor 2; assay: Agonist activity at human recombinant CB2 receptor expressed in CHO-K1 cell membrane assessed as increase in GTPgammaS binding pretreated for 30 mins followed by [35S]GTPgammaS addition for 90 mins by [35S]GTP-gammaS binding assay; type: functional, cell membranes
Procedure, shortened: (§2)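 Concentration-response [35S]GTPγS binding on 5 μg hCB1 or hCB2 CHOK1 membranes. Ligand, 1 μM GDP and saponin pre-incubated 30 min at room temperature, then 0.3 nM [35S]GTPγS added for 90 min at 25 °C. Filtration read-out. Three experiments in duplicate.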

Cannabinoid receptor 1 [7] = target: T1, Cannabinoid receptor 1; assay: Agonist activity at human recombinant CB1 receptor expressed in CHO-K1 cell membrane assessed as increase in GTPgammaS binding at 1 uM pretreated for 30 mins followed by [35S]GTPgammaS addition for 90 mins by [35S]GTP-gammaS binding assay relative to CP55940; type: functional, cell membranes; details: filed as agonist, time 120.0 min; procedure, shortened: as §1
Cannabinoid receptor 1 [8] = target: T1, Cannabinoid receptor 1; assay: Agonist activity at human recombinant CB1 receptor expressed in CHO-K1 cell membrane assessed as increase in GTPgammaS binding pretreated for 30 mins followed by [35S]GTPgammaS addition for 90 mins by [35S]GTP-gammaS binding assay; type: functional, cell membranes; procedure, shortened: as §2

T1 sequence (P21554 whole entry): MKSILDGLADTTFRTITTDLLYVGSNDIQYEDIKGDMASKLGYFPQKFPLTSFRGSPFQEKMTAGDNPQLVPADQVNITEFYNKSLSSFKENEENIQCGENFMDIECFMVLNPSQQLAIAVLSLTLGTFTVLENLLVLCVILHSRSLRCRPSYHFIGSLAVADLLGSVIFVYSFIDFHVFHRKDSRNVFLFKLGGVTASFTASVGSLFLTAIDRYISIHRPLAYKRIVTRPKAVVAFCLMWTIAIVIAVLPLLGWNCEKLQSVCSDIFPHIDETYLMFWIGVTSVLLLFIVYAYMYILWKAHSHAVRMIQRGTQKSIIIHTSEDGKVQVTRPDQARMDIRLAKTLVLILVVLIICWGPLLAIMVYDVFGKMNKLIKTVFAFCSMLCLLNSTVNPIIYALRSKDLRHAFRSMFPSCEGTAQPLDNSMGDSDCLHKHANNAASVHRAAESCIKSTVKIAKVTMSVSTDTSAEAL

| SMILES | Ki (Cannabinoid receptor 1 [1]; read-out: pKi (converted)) [nM] | inhibition (Cannabinoid receptor 2 [4]; filed as agonist) [%] | Ki (Cannabinoid receptor 2 [2]; read-out: pKi (converted)) [nM] | inhibition (Cannabinoid receptor 2 [4]) [%] | inhibition (Cannabinoid receptor 1 [3]) [%] | further results |
| --- | --- | --- | --- | --- | --- | --- |
| CCCCC1(c2cc(O)c3cc(CCC)c(=O)oc3c2)CCCC1 | > 1000 | > 50 | – | – | – | Ki (Cannabinoid receptor 2 [2]; read-out: Ki): 18.6 nM; inhibition (Cannabinoid receptor 1 [3]; filed as agonist): 47%; Emax (Cannabinoid receptor 2 [5]; filed as agonist): 91% |
| CCCCC(C)(C)c1cc(OC)c2cc(Cc3ccccc3C)c(=O)oc2c1 | – | – | > 1000 | 32 | – | Ki (Cannabinoid receptor 1 [1]; read-out: Ki): 217 nM; inhibition (Cannabinoid receptor 1 [3]; filed as agonist): > 50% |
| CCCCC1(c2cc(OC)c3cc(-c4ccc(C(F)(F)F)cc4)c(=O)oc3c2)CCCC1 | > 1000 | – | > 1000 | -4 | 3 | – |
| CCCCC1(c2cc(O)c3cc(Cc4ccncc4)c(=O)oc3c2)CCCC1 | > 1000 | – | > 1000 | 21 | – | – |
| CCCCCCC(C)(C)c1cc(OC)c2cc(Cc3ccccc3C(F)(F)F)c(=O)oc2c1 | > 1000 | – | > 1000 | 3 | 26 | – |
| CCCCC1(c2cc(O)c3cc(-c4ccccc4O)c(=O)oc3c2)CCCC1 | > 1000 | – | > 1000 | -2 | – | – |
| CCCCC1(c2cc(OC)c3cc(Cc4ccccn4)c(=O)oc3c2)CCCC1 | > 1000 | – | > 1000 | 20 | 29 | – |
| CCCCC1(c2cc(OC)c3cc(C)c(=O)oc3c2)CCCCC1 | > 1000 | – | > 1000 | – | 9 | – |
| CCCCCCC(C)(C)c1cc(OC)c2cc(Cc3ccccc3OC)c(=O)oc2c1 | – | > 50 | – | – | – | inhibition (Cannabinoid receptor 1 [3]; filed as agonist): > 50% |
| CCCCC1(c2cc(OC)c3cc(Cc4cccnc4)c(=O)oc3c2)CCCC1 | > 1000 | 40 | > 1000 | – | 29 | – |
| CCCCC(C)(C)c1cc(O)c2cc(Cc3ccccc3O)c(=O)oc2c1 | > 1000 | – | > 1000 | 37 | 24 | – |
| CCCCC1(c2cc(OC)c3cc(CC)c(=O)oc3c2)CCCCC1 | > 1000 | – | > 1000 | -1 | 6 | – |
| CCCCC1(c2cc(O)c3cc(CC)c(=O)oc3c2)CCCCC1 | > 1000 | > 50 | – | – | 39 | Ki (Cannabinoid receptor 2 [2]; read-out: Ki): 39.1 nM; Emax (Cannabinoid receptor 2 [5]; filed as agonist): 65% |
| CCCCC1(c2cc(OC)c3cc(-c4ccccc4)c(=O)oc3c2)CCCC1 | > 1000 | – | > 1000 | -8 | 34 | – |
| CCCCc1cc2c(O)cc(C3(CCCC)CCCC3)cc2oc1=O | 1000 | > 50 | – | – | – | Ki (Cannabinoid receptor 2 [2]; read-out: Ki): 13.7 nM; inhibition (Cannabinoid receptor 1 [3]; filed as agonist): 50%; Emax (Cannabinoid receptor 2 [5]; filed as agonist): 85%; EC50 (Cannabinoid receptor 2 [6]): 18 nM |
| CCCCCc1cc(OC)c2cc(Cc3ccccn3)c(=O)oc2c1 | – | > 50 | – | – | – | Ki (Cannabinoid receptor 1 [1]; read-out: Ki): 70.3 nM; Ki (Cannabinoid receptor 2 [2]; read-out: Ki): 82.4 nM; inhibition (Cannabinoid receptor 1 [3]; filed as agonist): > 50%; Emax (Cannabinoid receptor 1 [7]): 46%; Emax (Cannabinoid receptor 2 [5]): 34%; EC50 (Cannabinoid receptor 1 [8]): 1010 nM; EC50 (Cannabinoid receptor 2 [6]): 188 nM |
| CCCCC1(c2cc(O)c3cc(-c4ccccc4C)c(=O)oc3c2)CCCC1 | > 1000 | 43 | > 1000 | – | 4 | – |
| CCCCC1(c2cc(OC)c3cc(-c4ccccc4OC)c(=O)oc3c2)CCCC1 | > 1000 | – | > 1000 | – | -10 | – |
| CCCCCc1cc(O)c2cc(Cc3ccncc3)c(=O)oc2c1 | > 1000 | – | > 1000 | -5 | – | – |
| CCCCC1(c2cc(O)c3cc(-c4ccccc4)c(=O)oc3c2)CCCC1 | > 1000 | – | > 1000 | – | – | – |
| CCCCC1(c2cc(OC)c3cc(CCC)c(=O)oc3c2)CCCCC1 | > 1000 | – | > 1000 | -4 | 18 | – |
| CCCCC1(c2cc(OC)c3cc(Cc4cccnc4)c(=O)oc3c2)CCCCC1 | > 1000 | – | > 1000 | 11 | 6 | – |
| CCCCC1(c2cc(O)c3cc(Cc4ccncc4)c(=O)oc3c2)CCCCC1 | > 1000 | 46 | > 1000 | – | 5 | – |
| CCCCCc1cc(O)c2cc(Cc3ccccn3)c(=O)oc2c1 | > 1000 | – | > 1000 | – | – | – |
| CCCCCc1cc(OC)c2cc(Cc3cccnc3)c(=O)oc2c1 | – | > 50 | – | – | – | Ki (Cannabinoid receptor 1 [1]; read-out: Ki): 171 nM; Ki (Cannabinoid receptor 2 [2]; read-out: Ki): 56.5 nM; inhibition (Cannabinoid receptor 1 [3]; filed as agonist): > 50%; Emax (Cannabinoid receptor 1 [7]): 40%; Emax (Cannabinoid receptor 2 [5]; filed as agonist): 40% |
| CCCCC1(c2cc(OC)c3cc(Cc4ccncc4)c(=O)oc3c2)CCCCC1 | > 1000 | – | > 1000 | 3 | 26 | – |
